The structures appear in SMILES notation. In brackets after ≈: the same amount, converted by molar mass. Activity calls are given as the source filed them. The calls are words filed in the database; no cut-off is given here.

Experimental findings from ChEMBL document CHEMBL1806360, “Synthesis and biological evaluation of conformationally flexible as well as restricted dimers of monastrol and related dihydropyrimidones” (Eur J Med Chem, 2011) are described below.

The test system of assay [1] is MCF7. Nature of the assay: Cytotoxicity against human MCF7 cells after 48 hrs by MTT assay. The format is functional, cell-based. The following applies: MCF7, 48 h. The method in brief:
(§1)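 MTT assay. Medium with 10% FBS and 2 mM L-glutamine was DMEM for A431 and Colo-205, RPMI for A549, and MEM for MCF-7. Cultures were preincubated 24 h at 37 °C, 5% CO2. 1 × 10⁴ cells (trypan blue count) were exposed to 200, 100, 50, 25 and 10 concentration levels for 48 h at 37 °C. MTT was added for 4 h, formazan dissolved in DMSO, and A570 read. IC50 was curve-fitted from viability versus untreated cells, three experiments.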

For a further assay, the system named is COLO 205. Kind of assay: Cytotoxicity against human COLO205 cells after 48 hrs by MTT assay. Type of assay: functional, cell-based. The settings on record: COLO 205, 48 h. The method in brief: as §1
A further assay concerns A-431. Kind of assay: Cytotoxicity against human A431 cells after 48 hrs by MTT assay. The format is functional, cell-based. The settings on record: A-431, 48 h. An outline of the steps:
as §1

In the next assay the test system is A549. Nature of the assay: Cytotoxicity against human A549 cells after 48 hrs by MTT assay. Type of assay: functional, cell-based. The settings on record: A549, 48 h. An outline of the steps:
as §1

The test system of the next assay is Nucleic Acid. Nature of the assay: Binding affinity to calf thymus DNA assessed as change in melting temperature at compound to DNA ratio of 1:5 after 18 hrs at pH 7. The format is nucleic-acid assay. The following applies: Bos taurus. The method in brief:
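Thermal melting of calf thymus DNA in 10 mM sodium phosphate with 1 mM Na2EDTA, pH 7.00. Compound was added from DMSO stock at a fixed 1:5 compound:DNA molar ratio. The mix was incubated 18 h at 37 °C, then A260 was monitored while heating at 1 °C/min over 40–90 °C. ΔTm is relative to DNA alone.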

Assay [2] concerns the target T1, Kinesin-like protein KIF11 (Homo sapiens, UniProt P52732).
T1 sequence (P52732 whole entry): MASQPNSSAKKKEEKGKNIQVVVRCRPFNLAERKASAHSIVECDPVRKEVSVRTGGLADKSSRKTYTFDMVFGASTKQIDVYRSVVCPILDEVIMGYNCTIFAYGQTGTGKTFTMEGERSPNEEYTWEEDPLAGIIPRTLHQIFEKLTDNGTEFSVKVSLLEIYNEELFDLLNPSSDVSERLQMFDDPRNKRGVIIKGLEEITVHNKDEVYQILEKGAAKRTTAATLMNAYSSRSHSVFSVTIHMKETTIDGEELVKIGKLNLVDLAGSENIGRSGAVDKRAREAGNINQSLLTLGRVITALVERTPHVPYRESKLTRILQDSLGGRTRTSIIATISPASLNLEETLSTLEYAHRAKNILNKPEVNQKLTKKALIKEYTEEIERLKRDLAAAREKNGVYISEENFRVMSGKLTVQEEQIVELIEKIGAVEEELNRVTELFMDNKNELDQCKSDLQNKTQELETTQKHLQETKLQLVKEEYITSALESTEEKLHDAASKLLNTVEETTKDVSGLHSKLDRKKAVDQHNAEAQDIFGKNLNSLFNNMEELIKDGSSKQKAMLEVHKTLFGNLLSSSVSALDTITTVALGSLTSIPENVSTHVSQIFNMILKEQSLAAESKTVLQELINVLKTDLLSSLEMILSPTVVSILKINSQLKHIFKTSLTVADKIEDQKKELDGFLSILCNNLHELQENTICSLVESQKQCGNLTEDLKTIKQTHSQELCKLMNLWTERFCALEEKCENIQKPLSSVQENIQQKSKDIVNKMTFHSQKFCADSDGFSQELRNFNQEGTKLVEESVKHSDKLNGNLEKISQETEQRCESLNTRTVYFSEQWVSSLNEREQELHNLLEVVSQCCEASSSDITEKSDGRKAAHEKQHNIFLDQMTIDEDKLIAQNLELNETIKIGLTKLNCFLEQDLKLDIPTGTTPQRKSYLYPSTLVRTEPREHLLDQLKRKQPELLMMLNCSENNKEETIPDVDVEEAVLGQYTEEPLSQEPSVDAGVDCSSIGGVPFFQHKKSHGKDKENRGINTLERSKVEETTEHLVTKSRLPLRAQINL
Kind of assay: Inhibition of HsEg5.

A further assay concerns HT-29. Nature of the assay: Cytotoxicity against human HT-29 cells after 48 hrs by MTT assay. Type of assay: functional, cell-based. The following applies: HT-29, 48 h.
In assay [3] the test system is Staphylococcus aureus. Nature of the assay: Antibacterial activity against Staphylococcus aureus assessed as zone of inhibition at 100 ug/ml by agar plate method. Type of assay: functional. The following applies: read-out: IZ. An outline of the steps:
(§2)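 Well diffusion on Mueller-Hinton agar. Inoculum from 3–5 colonies was grown in nutrient broth and adjusted to 0.5 McFarland (about 1 × 10⁸ CFU/mL), then swabbed over the plate. Compounds were dissolved in DMSO and added to duplicate 6 mm wells. Plates were incubated 18 h at 37 °C, and inhibition zone diameter was read to the nearest mm. Ciprofloxacin was the positive control and DMSO the negative control.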

Assay [4] concerns Staphylococcus epidermidis. Nature of the assay: Antibacterial activity against Staphylococcus epidermidis assessed as zone of inhibition at 100 ug/ml by agar plate method. The settings on record: read-out: IZ. Type of assay: functional. The method in brief: as §2
Assay [5] concerns Bacillus subtilis. Kind of assay: Antibacterial activity against Bacillus subtilis assessed as zone of inhibition at 100 ug/ml by agar plate method. The format is functional. The settings on record: read-out: IZ. An outline of the steps:
as §2

Assay [6] concerns Escherichia coli. Kind of assay: Antibacterial activity against Escherichia coli assessed as zone of inhibition at 100 ug/ml by agar plate method. Type of assay: functional. The settings on record: read-out: IZ. The method in brief:
as §2

Assay [7] concerns Klebsiella pneumoniae. Kind of assay: Antibacterial activity against Klebsiella pneumoniae assessed as zone of inhibition at 100 ug/ml by agar plate method. The format is functional. The settings on record: read-out: IZ. An outline of the steps:
as §2

Assay [8] deals with Pseudomonas aeruginosa. Nature of the assay: Antibacterial activity against Pseudomonas aeruginosa assessed as zone of inhibition at 100 ug/ml by agar plate method. Type of assay: functional. The following applies: read-out: IZ. An outline of the steps:
as §2

Assay [9] has as its system Staphylococcus epidermidis. Kind of assay: Antibacterial activity against Staphylococcus epidermidis assessed as zone of inhibition at 50 ug/ml by agar plate method. Type of assay: functional, organism-based. An outline of the steps: as §2
Assay [10] deals with Bacillus subtilis. Kind of assay: Antibacterial activity against Bacillus subtilis assessed as zone of inhibition at 50 ug/ml by agar plate method. Type of assay: functional, organism-based. An outline of the steps:
as §2

Assay [11] concerns Escherichia coli. Kind of assay: Antibacterial activity against Escherichia coli assessed as zone of inhibition at 50 ug/ml by agar plate method. The format is functional, organism-based. The method in brief: as §2
Assay [12] has as its system Klebsiella pneumoniae. Kind of assay: Antibacterial activity against Klebsiella pneumoniae assessed as zone of inhibition at 50 ug/ml by agar plate method. Type of assay: functional, organism-based. The method in brief: as §2
Assay [13] deals with MCF7. Nature of the assay: Ratio IC50 for monastrol to compound for human MCF7 cells. The format is functional.
Assay [14] has as its system Staphylococcus aureus. Kind of assay: Antibacterial activity against Staphylococcus aureus assessed as zone of inhibition at 50 ug/ml by agar plate method. Type of assay: functional. The following applies: read-out: IZ. The method in brief: as §2
The subject of assay [15] is Pseudomonas aeruginosa. Kind of assay: Antibacterial activity against Pseudomonas aeruginosa assessed as zone of inhibition at 50 ug/ml by agar plate method. Type of assay: functional. The settings on record: read-out: IZ. An outline of the steps: as §2

As for `CCOC(=O)C1=C(C)NC(=S)NC1c1cccc(O)c1` (configuration not stated) [MONASTROL], the IC50 with MCF7 [1] is 45 µg/mL (≈ 154 µM); in the assay on COLO 205, 164 µg/mL (≈ 561 µM); with A-431 it was 53 µg/mL (≈ 181 µM); in the assay with A549 it was 118 µg/mL (≈ 404 µM); in [2] it was 14 µM. In addition, the ΔTm with Nucleic Acid stood at 0 °C.
As for `COC(=O)[C@@H]1CCCN1C(=O)C1=C(C)NC(=S)NC1c1cccc(OC/C=C\COc2cccc(C3NC(=S)NC(C)=C3C(=O)N3CCC[C@H]3C(=O)OC)c2)c1` (some centres not stated), the IC50 with MCF7 [1] was 156 µg/mL (≈ 194 µM); in the assay with COLO 205 it was 180 µg/mL (≈ 224 µM); in the assay on HT-29, over 200 µg/mL; in the assay with A-431 it was 183 µg/mL (≈ 228 µM); in the assay with A549 it was over 200 µg/mL. For the same compound, the zone of inhibition at 100 µg/mL in the assay on Staphylococcus aureus [3] was 15 mm; in assay [4], 17 mm; in the assay with Bacillus subtilis [5], 12 mm; with Escherichia coli [6], 12 mm; in the assay with Klebsiella pneumoniae [7], 3 mm; in the assay on Pseudomonas aeruginosa [8], 12 mm. Further, the ΔTm in the assay with Nucleic Acid came out at 3.1 °C. For the same compound, the outcome (in [9]; in the assay on Bacillus subtilis [10]; with Escherichia coli [11]; with Klebsiella pneumoniae [12]) was inactive.
Consider `CCOC(=O)C1=C(C)NC(=S)NC1c1ccc(OCCCOc2ccc(C3NC(=S)NC(C)=C3C(=O)OCC)cc2OC)c(OC)c1` (configuration not stated), for which the IC50 is 22 µg/mL (≈ 32.1 µM) with MCF7 [1]; 49 µg/mL (≈ 71.5 µM) with COLO 205; over 200 µg/mL with HT-29; 66 µg/mL (≈ 96.4 µM) with A-431; 116 µg/mL (≈ 169 µM) in the assay on A549. Besides, in the assay with MCF7 [13], the “Ratio IC50” value came out at 2.
Regarding `CCOC(=O)C1=C(C)NC(=S)NC1c1ccc(OCCCCCOc2ccc(C3NC(=S)NC(C)=C3C(=O)OCC)cc2OC)c(OC)c1` (configuration not stated), the 50% inhibitory concentration (IC50) is 180 µg/mL (≈ 252 µM) in the assay on MCF7 [1]; 113 µg/mL (≈ 159 µM) with COLO 205; over 200 µg/mL in the assay on HT-29; 124 µg/mL (≈ 174 µM) in the assay with A-431; over 200 µg/mL with A549. The zone of inhibition at 100 µg/mL with Staphylococcus aureus [3] worked out at 19 mm; in assay [4], 10 mm; in the assay with Bacillus subtilis [5] it was 8 mm; in the assay on Escherichia coli [6], 10 mm; in the assay on Klebsiella pneumoniae [7] it was 10 mm; in the assay with Pseudomonas aeruginosa [8] it was 20 mm. Moreover, the zone of inhibition at 50 µg/mL in the assay with Staphylococcus aureus [14] amounted to 10 mm; in the assay on Pseudomonas aeruginosa [15], 12 mm. Moreover, the outcome (in assay [9]; with Bacillus subtilis [10]; in the assay with Escherichia coli [11]; with Klebsiella pneumoniae [12]) was inactive.
For the compound `CCOC(=O)C1=C(C)NC(=S)NC1c1cccc(OCCCOc2cccc(C3NC(=S)NC(C)=C3C(=O)OCC)c2)c1` (configuration not stated), the IC50 was 16 µg/mL (≈ 25.6 µM) in the assay with MCF7 [1]; 144 µg/mL (≈ 230 µM) with COLO 205; over 200 µg/mL in the assay on HT-29; 76 µg/mL (≈ 122 µM) with A-431; 120 µg/mL (≈ 192 µM) in the assay with A549. The “Ratio IC50” value in the assay on MCF7 [13] stood at 3. The zone of inhibition at 100 µg/mL in the assay with Staphylococcus aureus [3] was found to be 10 mm; in assay [4] it was 15 mm; with Bacillus subtilis [5], 8 mm; in the assay with Escherichia coli [6], 20 mm; in the assay with Klebsiella pneumoniae [7] it was 5 mm; in the assay on Pseudomonas aeruginosa [8] it was 12 mm. The ΔTm in the assay on Nucleic Acid turned out to be 0.1 °C. Moreover, the result (in [9]; in the assay with Bacillus subtilis [10]; in the assay with Escherichia coli [11]; with Klebsiella pneumoniae [12]) was inactive.
